The source made the active and inactive calls. No cut-off for these calls is given here.
Tests used:
[1] = test system: Actinomyces viscosus; assay: Chlorohexidine coefficient for Actinomyces viscosus M-100; type: functional
In short: (§1)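 Hydroxylapatite-grown plaques were exposed once daily for 2 min to varying concentrations of agent until the organisms were killed. The highest level tested was 0.2% w/v for 5 days. Tests were run in duplicate. PBI is the concentration (mM) × duration (min) × frequency (days) needed for plaque kill. CC is the chlorhexidine PBI divided by the test-agent PBI.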

[2] = test system: Actinomyces viscosus; assay: Plaque bactericidal index against Actinomyces viscosus M-100 measured as chlorohexidine coefficient; type: functional; in short: as §1
[3] = test system: Streptococcus sobrinus; assay: Minimal bactericidal concentration against Streptococcus sobrinus 6715-13; type: functional
In short: (§2)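 Plaques were grown on standardized ceramic hydroxylapatite plates and immersed once in agent for 30 min. They were rinsed with sterile distilled water, moved to fresh broth and incubated anaerobically at 37 °C. Kill meant no further culture acid production, no turbidity change, and no growth when 48-h post-treatment plaque samples were subcultured. Tests were run in duplicate.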

[4] = test system: Streptococcus sobrinus; assay: Plaque bactericidal index against Streptococcus sobrinus 6715-13 measured as chlorohexidine coefficient; type: functional; in short: as §1
[5] = test system: Streptococcus sobrinus; assay: Chlorohexidine coefficient for Streptococcus sobrinus 6715-13; type: functional; in short: as §1
[6] = test system: Actinomyces viscosus; assay: Plaque bactericidal index against Actinomyces viscosus M-100 measured as chlorohexidine coefficient; not bactericidal at highest concentration tested (0.2% w/v, 2min, 5 days); type: functional, organism-based; in short: as §1
[7] = test system: Streptococcus sobrinus; assay: Minimal bactericidal concentration against d Streptococcus sobrinus 6715-13; Not active at 20 mM; type: functional, organism-based; in short: as §2
[8] = test system: Streptococcus sobrinus; assay: Plaque bactericidal index against Streptococcus sobrinus 6715-13 measured as chlorohexidine coefficient; d=Not bactericidal at highest concentration tested (0.2% w/v, 2min, 5 days); type: functional, organism-based; in short: as §1
[9] = test system: Actinomyces viscosus; assay: Chlorohexidine coefficient for Actinomyces viscosus 8A06; type: functional; in short: as §1
[10] = test system: Actinomyces viscosus; assay: Chlorohexidine coefficient for Actinomyces viscosus M-626; type: functional; in short: as §1
[11] = test system: Actinomyces viscosus; assay: Chlorohexidine coefficient for Actinomyces viscosus T14V; type: functional; in short: as §1
[12] = test system: Actinomyces viscosus; assay: Plaque bactericidal index against Actinomyces viscosus 8A06; type: functional; in short: as §1
[13] = test system: Actinomyces viscosus; assay: Plaque bactericidal index against Actinomyces viscosus M-100; type: functional; in short: as §1
[14] = test system: Actinomyces viscosus; assay: Plaque bactericidal index against Actinomyces viscosus 626; type: functional; in short: as §1
[15] = test system: Actinomyces naeslundii; assay: Chlorohexidine coefficient for Actinomyces naeslundii 631; type: functional; in short: as §1
[16] = test system: Actinomyces naeslundii; assay: Chlorohexidine coefficient for Actinomyces naeslundii B74; type: functional; in short: as §1
[17] = test system: Actinomyces naeslundii; assay: Chlorohexidine coefficient for Actinomyces naeslundii N/3; type: functional; in short: as §1
[18] = test system: Actinomyces naeslundii; assay: Chlorohexidine coefficient for Actinomyces naeslundii N/9; type: functional; in short: as §1
[19] = test system: Actinomyces naeslundii; assay: Plaque bactericidal index against Actinomyces naeslundii 631; type: functional; in short: as §1
[20] = test system: Actinomyces naeslundii; assay: Plaque bactericidal index against Actinomyces naeslundii N/9; type: functional; in short: as §1
[21] = test system: Actinomyces naeslundii; assay: Plaque bactericidal index against Actinomyces naeslundii B74; type: functional; in short: as §1
[22] = test system: Streptococcus sanguinis; assay: Chlorohexidine coefficient for Streptococcus sanguis ATCC 10558; type: functional; in short: as §1
[23] = test system: Streptococcus mitis; assay: Chlorohexidine coefficient for Streptococcus mitis 176-A1; type: functional; in short: as §1
[24] = test system: Streptococcus mitis; assay: Chlorohexidine coefficient for Streptococcus mitis 90557; type: functional; in short: as §1
[25] = test system: Streptococcus mitis; assay: Plaque bactericidal index against Streptococcus mitis 176-A1; type: functional; in short: as §1
[26] = test system: Streptococcus mitis; assay: Plaque bactericidal index against Streptococcus mitis 90557; type: functional; in short: as §1
[27] = test system: Streptococcus sanguinis; assay: Chlorohexidine coefficient for Streptococcus sanguis H7P; type: functional
In short: (§3)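 Plaques were grown on standardized ceramic hydroxylapatite plates and treated once daily for 2 min with varying concentrations until kill. They were then rinsed in sterile water and incubated in fresh broth at 37 °C anaerobically. Kill meant no acid production, no turbidity change, and no regrowth of 48-h post-treatment subcultures. Tests were run in duplicate. PBI = concn (mM) × min × days to kill; CC = chlorhexidine PBI ÷ test PBI.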

[28] = test system: Streptococcus sanguinis; assay: Plaque bactericidal index against Streptococcus sanguis ATCC 10558; type: functional; in short: as §1
[29] = test system: Streptococcus sanguinis; assay: Plaque bactericidal index against Streptococcus sanguis H7P; type: functional; in short: as §3
[30] = test system: Streptococcus sobrinus; assay: Chlorohexidine coefficient for Streptococcus sobrinus SL-1; type: functional; in short: as §1
[31] = test system: Streptococcus sobrinus; assay: Plaque bactericidal index against Streptococcus sobrinus 6715-13; type: functional; in short: as §1
[32] = test system: Streptococcus sobrinus; assay: Plaque bactericidal index against Streptococcus sobrinus SL-1; type: functional; in short: as §1
[33] = test system: Streptococcus mutans; assay: Chlorohexidine coefficient for Streptococcus mutans FA-1; type: functional; in short: as §1
[34] = test system: Streptococcus mutans; assay: Chlorohexidine coefficient for Streptococcus mutans GR-5; type: functional; in short: as §1
[35] = test system: Streptococcus mutans; assay: Chlorohexidine coefficient for Streptococcus mutans IB1600; type: functional; in short: as §1
[36] = test system: Streptococcus mutans; assay: Chlorohexidine coefficient for Streptococcus mutans OMZ-61; type: functional; in short: as §1
[37] = test system: Streptococcus mutans; assay: Plaque bactericidal index against Streptococcus mutans FA-1; type: functional; in short: as §1
[38] = test system: Streptococcus mutans; assay: Plaque bactericidal index against Streptococcus mutans GR-5; type: functional; in short: as §1
[39] = test system: Streptococcus mutans; assay: Plaque bactericidal index against Streptococcus mutans IB1600; type: functional; in short: as §1
[40] = test system: Streptococcus mutans; assay: Plaque bactericidal index against Streptococcus mutans OMZ-61; type: functional; in short: as §3
[41] = test system: Actinomyces naeslundii; assay: Plaque bactericidal index against Actinomyces naeslundii N/3; type: functional; in short: as §1

In the case of Br.CCCCCCCCCN=c1ccn(CCCCCCCC)cc1, the CC [1] is reported as 1.9, the PBI [2] is reported as 9.7 and the MBC [3] is reported as 1210 µM. The PBI [4] was 9.7 and the CC [5] was 2.6.
Work on CCCCCCCCCn1ccc(=NCCCCCCCC)cc1.Cl yielded a CC [1] of 1.4, a PBI [2] of 13.3 and an MBC [3] of 1350 µM. It also gave a PBI [4] of 13.3 and a CC [5] of 1.9.
For CCCCCCCN=c1ccn(CCCCCC)cc1.Cl, the CC [1] was 3, the PBI [2] was 6.4 and the MBC [3] was 1600 µM. For the same compound, the PBI [4] was 12.8 and the CC [5] was 2.
CCCCCCCCCN=c1ccn(CCCCCCCCC)cc1.Cl gave a CC [1] of 4, a PBI [2] of 5.2 and an MBC [3] of 2610 µM. For the same compound, the PBI [4] was 10.4 and the CC [5] was 2.5.
Br.CCCCCCCCn1ccc(=NCC(CC)CCCC)cc1 (stereo unspecified) gave a CC [1] of 1.9, a PBI [2] of 10 and an MBC [3] of 1250 µM. It also gave a PBI [4] of 10 and a CC [5] of 2.5.
With CN=c1ccn(C)cc1 the PBI [6] was “Not bactericidal”, the MBC [7] was “inactive” and the PBI [8] was “Not bactericidal”.
CCCCCCCCCCCCN=c1ccn(Cc2ccccc2)cc1.Cl showed a CC [1] of 1.9, a PBI [2] of 10.3 and an MBC [3] of 1290 µM. For the same compound, the PBI [4] was 15.4 and the CC [5] was 1.7.
With Br.CCCCCCCCN=c1ccn(CCCCCC)cc1 the CC [1] was 1.4, the PBI [2] was 13.5 and the MBC [3] was 1350 µM. It also gave a PBI [4] of 10.8 and a CC [5] of 2.4.
In the case of CCCCCCCCCn1ccc(=NCCCCCC)cc1.Cl, the CC [1] is reported as 2.2, the PBI [2] is reported as 8.8 and the MBC [3] is reported as 290 µM. The PBI [4] was 2.9 and the CC [5] was 8.8.
For CCCCCCCCN=c1ccn(CCCCCCCC)cc1.Cl [PIRTENIDINE HYDROCHLORIDE], the CC [9] was 4.6, the CC [1] was 6.9 and the CC [10] was 13.7. The CC [11] was 13.7, the PBI [12] was 4.2 and the PBI [13] was 2.8. For the same compound, the PBI [2] was 2.8, the PBI [14] was 1.4 and the CC [15] was 6.9. It also gave a CC [16] of 13.7, a CC [17] of 13.7 and a CC [18] of 13.7. For the same compound, the PBI [19] was 2.8, the PBI [20] was 1.4 and the PBI [21] was 1.4. It also gave a CC [22] of 6.4, a CC [23] of 1.6 and a CC [24] of 6.4. The PBI [25] was 20, the PBI [26] was 5 and the CC [27] was 3.2. For the same compound, the PBI [28] was 5, the PBI [29] was 10 and the CC [30] was 9.1. For the same compound, the PBI [31] was 2.8, the PBI [32] was 2.8 and the CC [33] was 18.3. It also gave a CC [34] of 18.3, a CC [35] of 18.3 and a CC [36] of 18.3. The PBI [37] was 1.4, the PBI [38] was 1.4 and the PBI [39] was 1.4. It also gave a PBI [40] of 1.4, an MBC [3] of 280 µM and a PBI [4] of 2.8. It also gave a CC [5] of 9.1 and a PBI [41] of 1.4.
With CCCCCCCCn1ccc(=NCCCCCC)cc1.Cl the CC [1] was 6.4, the PBI [2] was 3 and the MBC [3] was 310 µM. The PBI [4] was 4.6 and the CC [5] was 5.6.
Work on Br.CCCCCCCCCN=c1ccn(CCCCCCC)cc1 yielded a CC [1] of 1.9, a PBI [2] of 10 and an MBC [3] of 1250 µM. It also gave a PBI [4] of 10 and a CC [5] of 2.5.
Work on Br.CCCCCCCCn1ccc(=NCCCCCCC)cc1 yielded a CC [1] of 1.8, a PBI [2] of 10.4 and an MBC [3] of 1300 µM. It also gave a PBI [4] of 10.4 and a CC [5] of 2.5.
CCCCCCCCCCN=c1ccn(CCCCC)cc1.Cl was tested, and the CC [1] was 3.2, the PBI [2] was 5.9 and the MBC [3] was 290 µM. It also gave a PBI [4] of 3 and a CC [5] of 8.5.

Source: ChEMBL document CHEMBL1123990, “The in vitro dental plaque inhibitory properties of a series of N-[1-alkyl-4(1H)-pyridinylidene]alkylamines” (1988)
